Data as given in ChEMBL document CHEMBL1122228, “1-(Aminomethyl)-6,7-dihydroxytetralin derivatives: synthesis and assessment of dopamine-like effects” (1983).
Active and inactive are the calls of the source. The rule behind the calls is not given here.

Experiments:
Felis catus [1] = test: Inhibition of positive chronotropic response induced by stimulation of cardioaccelerator nerve of cat at 1 mg/kg (iv); Inactive; assay type: functional, organism-based; design: dose 1 mg/kg
Outline: (§1)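 Cats of either sex, 4–6 kg, were anesthetized with intraperitoneal pentobarbital sodium (30 mg/kg) and pretreated with atropine sulfate (200 μg/kg) and hexamethonium bromide (10 mg/kg). They were intubated and ventilated, with the chest opened. Bipolar platinum electrodes were placed on the right postganglionic cardioaccelerator nerves, stimulated at 2 Hz for 30 s, 2-ms pulses, supramaximal 20–25 V. Heart rate was recorded. Compounds were given iv up to 1 mg/kg.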

Felis catus [2] = test: Inhibition of positive chronotropic response induced by stimulation of cardioaccelerator nerve of cat at 1 mg/kg (iv); assay type: functional; outline: as §1
Felis catus [3] = test: Active dose range of hypotensive effect in cat; range is 0.008-0.032 uM/kg.; assay type: functional
Felis catus [4] = test: Ability to lower arterial blood pressure in cat at 1.7 umol/kg; assay type: functional, Artery
Outline: (§2)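 Cats of either sex, 4–6 kg, anesthetized with intraperitoneal pentobarbital sodium (30 mg/kg), intubated and ventilated by respirator. Arterial blood pressure and heart rate were monitored. Test doses ranged from 0.5 to 1.0 mg/kg.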

Felis catus [5] = test: Ability to lower arterial blood pressure in cat at 3.4 umol/kg; assay type: functional, Artery; outline: as §2

CNCC1CCCc2cc(O)c(O)cc21 (stereo unspecified)
Activity (Felis catus [1]): inactive

CN1CCc2cccc3c2[C@H]1Cc1ccc(O)c(O)c1-3 [APOMORPHINE]
ED50 (Felis catus [2]): 0.022 µmol/kg | Dose range (Felis catus [3]): 0.032 µM/kg

Br.CN(C)CC1CCCc2cc(O)c(O)cc21 (stereo unspecified)
BP (Felis catus [4]): 31.5 mmHg | Activity (Felis catus [1]): inactive | BP (Felis catus [5]): 34.5 mmHg

CCN(CC)CC1CCCc2cc(O)c(O)cc21 (stereo unspecified)
Activity (Felis catus [1]): inactive

CCNCC1CCCc2cc(O)c(O)cc21 (stereo unspecified)
Activity (Felis catus [1]): inactive

CC(C)N(C)CC1CCCc2cc(O)c(O)cc21 (stereo unspecified)
Activity (Felis catus [1]): inactive

CC(C)NCC1CCCc2cc(O)c(O)cc21 (stereo unspecified)
Activity (Felis catus [1]): inactive

CCCNCC1CCCc2cc(O)c(O)cc21 (stereo unspecified)
Activity (Felis catus [1]): inactive
